Experiment [1] relates to RAW264.7. The experiment in a line: Antiinflammatory activity in LPS-induced mouse RAW264.7 cells assessed as TNFalpha levels at 2.5 uM pretreated for 2 hrs followed by LPS stimulation and measured after 6 hrs by ELISA (reference value: 4377.1 +/- 318.6 pg/ml). Type of experiment: functional. An outline of the steps: (§1)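 RAW264.7 murine macrophages (DMEM, 10% serum, 37 °C, 5% CO2) seeded at 5 × 10^5 cells per well, pretreated 2 h with compound at 10, 5, 2.5 or 1.25 μM (DMSO 0.1% v/v), then LPS (E. coli 0127:B8) 100 ng mL−1 added. Supernatant TNF-α or IL-6 read by mouse ELISA kit after 6, 12 and 24 h. Mean ± SD, n = 3, three independent experiments.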

Experiment [2] has as its system RAW264.7. The experiment in a line: Antiinflammatory activity in LPS-induced mouse RAW264.7 cells assessed as IL-6 levels at 10 uM pretreated for 2 hrs followed by LPS stimulation and measured after 24 hrs by ELISA (reference value: 1966.6 +/- 102.3 pg/ml). It is filed as functional. The essentials: as §1
Experiment [3] concerns RAW264.7. Briefly: Antiinflammatory activity in LPS-induced mouse RAW264.7 cells assessed as IL-6 levels at 5 uM pretreated for 2 hrs followed by LPS stimulation and measured after 24 hrs by ELISA (reference value: 1966.6 +/- 102.3 pg/ml). It is filed as functional. The essentials: as §1
Experiment [4] deals with RAW264.7. The experiment in a line: Antiinflammatory activity in LPS-induced mouse RAW264.7 cells assessed as TNFalpha levels at 5 uM pretreated for 2 hrs followed by LPS stimulation and measured after 24 hrs by ELISA (reference value: 9653.7 +/- 377.3 pg/ml). Type of experiment: functional. An outline of the steps: as §1
In experiment [5] the test system is RAW264.7. Briefly: Antiinflammatory activity in LPS-induced mouse RAW264.7 cells assessed as IL-6 levels at 2.5 uM pretreated for 2 hrs followed by LPS stimulation and measured after 6 hrs by ELISA (reference value: 472.3 +/- 25.8 pg/ml). Type of experiment: functional. An outline of the steps:
as §1

The subject of experiment [6] is RAW264.7. Briefly: Antiinflammatory activity in LPS-induced mouse RAW264.7 cells assessed as IL-6 levels at 5 uM pretreated for 2 hrs followed by LPS stimulation and measured after 6 hrs by ELISA (reference value: 472.3 +/- 25.8 pg/ml). Type of experiment: functional. An outline of the steps: as §1
The subject of experiment [7] is RAW264.7. The experiment in a line: Antiinflammatory activity in LPS-induced mouse RAW264.7 cells assessed as IL-6 levels at 1.25 uM pretreated for 2 hrs followed by LPS stimulation and measured after 12 hrs by ELISA (reference value: 1394 +/- 62.6 pg/ml). Type of experiment: functional. The essentials:
as §1

In experiment [8] the test system is RAW264.7. Briefly: Antiinflammatory activity in LPS-induced mouse RAW264.7 cells assessed as TNFalpha levels at 1.25 uM pretreated for 2 hrs followed by LPS stimulation and measured after 6 hrs by ELISA (reference value: 4377.1 +/- 318.6 pg/ml). It is filed as functional. The essentials: as §1
The test system of experiment [9] is RAW264.7. The experiment in a line: Antiinflammatory activity in LPS-induced mouse RAW264.7 cells assessed as IL-6 levels at 2.5 uM pretreated for 2 hrs followed by LPS stimulation and measured after 12 hrs by ELISA (reference value: 1394 +/- 62.6 pg/ml). It is filed as functional. The essentials:
as §1

Experiment [10] relates to RAW264.7. The experiment in a line: Antiinflammatory activity in LPS-induced mouse RAW264.7 cells assessed as TNFalpha levels at 1.25 uM pretreated for 2 hrs followed by LPS stimulation and measured after 24 hrs by ELISA (reference value: 9653.7 +/- 377.3 pg/ml). It is filed as functional. An outline of the steps:
as §1

In experiment [11] the test system is RAW264.7. The experiment in a line: Antiinflammatory activity in LPS-induced mouse RAW264.7 cells assessed as IL-6 levels at 5 uM pretreated for 2 hrs followed by LPS stimulation and measured after 12 hrs by ELISA (reference value: 1394 +/- 62.6 pg/ml). It is filed as functional. The essentials: as §1
The subject of experiment [12] is RAW264.7. Briefly: Antiinflammatory activity in mouse RAW264.7 cells assessed as inhibition of LPS-induced NO production pretreated for 2 hrs followed by LPS stimulation measured after 24 hrs by Griess assay. It is filed as functional, cell-based. The essentials:
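RAW264.7 murine macrophages (DMEM, 10% serum, 37 °C, 5% CO2) seeded at 5 × 10^4 cells/well and cultured 18 h. Compounds tested at 1–100 μM (DMSO 0.1% v/v), with LPS (E. coli 0127:B8) at 100 ng mL−1. Supernatant nitrite read with Griess reagent (10 min, room temperature, OD540).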

In experiment [13] the test system is RAW264.7. Briefly: Antiinflammatory activity in LPS-induced mouse RAW264.7 cells assessed as IL-6 levels at 1.25 uM pretreated for 2 hrs followed by LPS stimulation and measured after 24 hrs by ELISA (reference value: 1966.6 +/- 102.3 pg/ml). It is filed as functional. An outline of the steps: as §1
Experiment [14] addresses Transcription factor p65 (Mus musculus) (UniProt Q04207). Briefly: Inhibition of LPS-induced NFkappaB p65 phosphorylation in mouse RAW264.7 cells after 4 hrs by Western blot analysis. It is filed as cell-based. The essentials: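 RAW264.7 cells at 2 × 10^6 per well given fresh medium with compound (10, 5, 2.5, 1.25 μM) plus LPS 500 ng mL−1 for 4 h. Lysed in IP buffer with 1 mM PMSF, protein by BCA. Run on 12.5% SDS-PAGE and blotted. Phospho and total ERK1/2 (Thr202/Tyr204), p38 (Thr180/Tyr182), IκBα (Ser32/36) and NF-κB p65 detected by ECL. Mean ± SD, n = 3.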

The text below walks through data of ChEMBL document CHEMBL4257465, “Strigolactones: a plant phytohormone as novel anti-inflammatory agents” (Medchemcomm, 2018).

Chain of Transcription factor p65 (Mus musculus) (Q04207 whole entry): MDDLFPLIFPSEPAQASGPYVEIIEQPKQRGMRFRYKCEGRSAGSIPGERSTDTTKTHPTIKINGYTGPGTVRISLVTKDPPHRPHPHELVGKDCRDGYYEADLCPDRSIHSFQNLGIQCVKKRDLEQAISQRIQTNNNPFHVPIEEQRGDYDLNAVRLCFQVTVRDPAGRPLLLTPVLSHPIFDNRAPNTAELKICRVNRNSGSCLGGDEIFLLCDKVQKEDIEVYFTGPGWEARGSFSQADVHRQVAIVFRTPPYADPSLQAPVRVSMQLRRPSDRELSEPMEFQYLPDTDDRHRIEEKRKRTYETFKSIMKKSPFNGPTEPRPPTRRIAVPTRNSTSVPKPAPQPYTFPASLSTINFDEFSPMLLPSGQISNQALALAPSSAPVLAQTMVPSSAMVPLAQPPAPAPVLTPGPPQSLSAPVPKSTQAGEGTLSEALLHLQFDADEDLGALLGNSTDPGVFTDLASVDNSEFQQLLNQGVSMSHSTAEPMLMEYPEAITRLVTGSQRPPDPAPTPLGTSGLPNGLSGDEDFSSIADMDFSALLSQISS

On to `CC1=C[C@H](O/C=C2/C(=O)O[C@@H]3c4ccccc4C[C@H]23)OC1=O`, for which the Activity with RAW264.7 [1] is 4276.9 pg/mL; with RAW264.7 [2] it was 1002.2 pg/mL; with RAW264.7 [3] it was 1499.2 pg/mL; in the experiment on RAW264.7 [4], 9085.5 pg/mL; with RAW264.7 [5], 433.6 pg/mL; in the experiment with RAW264.7 [6] it was 387.1 pg/mL. Also, the Activity in the experiment with RAW264.7 [7] is 1351.9 pg/mL; in the experiment on RAW264.7 [8] it was 4388.3 pg/mL; in the experiment on RAW264.7 [9], 1267.7 pg/mL; in the experiment on RAW264.7 [10] it was 9565.4 pg/mL; in the experiment on RAW264.7 [11], 1090.7 pg/mL; in the experiment on RAW264.7 [13], 1892.3 pg/mL. Further, the IC50 in the experiment with RAW264.7 [12] is 3.14 µM. Further, the inhibition entry in experiment [14] is “Dose-dependent effect”.

For the molecule `CC1=C[C@@H](O/C=C2/C(=O)O[C@H]3c4ccccc4C[C@@H]23)OC1=O`, the Activity in the experiment with RAW264.7 [1] is 4307.9 pg/mL; with RAW264.7 [2], 1061.3 pg/mL; in the experiment on RAW264.7 [3], 1561.1 pg/mL; in the experiment on RAW264.7 [4], 9318.5 pg/mL; in the experiment on RAW264.7 [5] it was 447.9 pg/mL; with RAW264.7 [6], 410.3 pg/mL. The Activity with RAW264.7 [7] came out at 1374.3 pg/mL; in the experiment on RAW264.7 [8], 4367.3 pg/mL; in the experiment on RAW264.7 [9], 1296 pg/mL; in the experiment on RAW264.7 [10], 9582.9 pg/mL; in the experiment with RAW264.7 [11], 1177 pg/mL; in the experiment on RAW264.7 [13], 1936.5 pg/mL. For the same molecule, the IC50 in the experiment with RAW264.7 [12] is 3.51 µM. The inhibition entry in [14] is “Dose-dependent effect”.
